Results on twelve molecules are retold here after ChEMBL document CHEMBL4014344, “Discovery of the Soluble Guanylate Cyclase Stimulator Vericiguat (BAY 1021189) for the Treatment of Chronic Heart Failure” (J Med Chem, 2017).

Tested on in one data set: not listed separately
Description: Oral bioavailability in Beagle dog administered via oral gavage after 24 hrs by LC-MS analysis. The data set is classed as ADME, organism-based, Canis lupus familiaris. The note with it: in vivo. The method in brief:
(§1)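 Male Wistar rats and female beagle dogs. iv in plasma/DMSO (rat) or H2O/PEG 400/EtOH (dog). Oral gavage in H2O/PEG 400/EtOH for both. Rats jugular-catheterised ≥1 d before dosing. Usually >10 blood samples, at least two after 24 h. Plasma quantified by LC-MS with internal standard. CL, t1/2, Vss and F calculated from plasma curves. Blood clearance via blood/plasma ratio (20 min blood incubation).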
The bioavailability is dose-corrected exposure relative to a reference, in per cent. `COC(=O)N(C)c1c(N)nc(-c2nn(Cc3ccccc3F)c3ncccc23)nc1N` [RIOCIGUAT] yielded a bioavailability of 79%.

`COC(=O)Nc1c(N)nc(-n2nc(Cc3ccccc3F)c3ncc(F)cc32)nc1N` returned a bioavailability of 56%.

Tested on in the next data set: not listed separately
Description: Apparent permeability across apical to basolateral side in human Caco2 cells at 2 uM after 2 hrs by LC-MS analysis. Type of data set: ADME, cell-based. The conditions noted are these: Caco-2. The essentials: (§2)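 Caco-2 cells grown 14−16 d on inserts. Compound dissolved in DMSO and diluted to final 2 μM in HBSS with glucose (19.9 mM) and HEPES (9.8 mM). Added apically (A−B) or basolaterally, incubated 2 h at 37 °C. Both compartments analysed by LC-MS to calculate Papp. Efflux ratio = Papp B−A/Papp A−B. Lucifer yellow monolayer integrity check.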
For orientation: Caco-2 cells form a polarised layer with tight junctions and transporters.
The Papp A→B is how fast a substance crosses the layer from the apical side. As to `Nc1nc(-c2nn(Cc3ccccc3F)c3ncccc23)nc(N)c1NC(=O)OC1CCC1`, the Papp A→B at 2 h, 2 µM came out at 2.3 ×10⁻⁶ cm/s.

With `Nc1nc(-c2nn(Cc3ccccc3F)c3ncccc23)nc(N)c1NC(=O)OC1COC1`, the apparent permeability from apical to basolateral (Papp A→B) at 2 h, 2 µM worked out at 0.2 ×10⁻⁶ cm/s.

For the molecule `COC(=O)Nc1c(N)nc(-c2nn(Cc3ccccc3F)c3ncccc23)nc1N`, the Papp A→B at 2 h, 2 µM was 7.9 ×10⁻⁶ cm/s.

Another data set addresses T1, Guanylate cyclase soluble subunit alpha-1 (Rattus norvegicus) (UniProt P19686).
T1 sequence (whole entry): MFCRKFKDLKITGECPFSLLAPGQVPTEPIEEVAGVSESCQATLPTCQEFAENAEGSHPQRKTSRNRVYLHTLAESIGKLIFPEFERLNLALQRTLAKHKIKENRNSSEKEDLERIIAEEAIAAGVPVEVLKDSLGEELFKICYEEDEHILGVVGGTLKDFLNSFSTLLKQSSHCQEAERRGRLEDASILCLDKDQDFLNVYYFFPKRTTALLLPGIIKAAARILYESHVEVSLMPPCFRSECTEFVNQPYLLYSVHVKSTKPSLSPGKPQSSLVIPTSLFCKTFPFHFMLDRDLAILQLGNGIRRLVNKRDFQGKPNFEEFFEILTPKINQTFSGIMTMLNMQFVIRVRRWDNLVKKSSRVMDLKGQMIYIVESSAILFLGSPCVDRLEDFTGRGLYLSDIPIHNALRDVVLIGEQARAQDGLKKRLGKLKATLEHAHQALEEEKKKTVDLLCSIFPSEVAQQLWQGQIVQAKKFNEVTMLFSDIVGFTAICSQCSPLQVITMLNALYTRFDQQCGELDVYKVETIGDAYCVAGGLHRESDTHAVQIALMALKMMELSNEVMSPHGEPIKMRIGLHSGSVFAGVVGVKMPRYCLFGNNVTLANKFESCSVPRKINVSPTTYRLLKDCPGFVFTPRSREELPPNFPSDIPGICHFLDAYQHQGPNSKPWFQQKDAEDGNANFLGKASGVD
As to the kind of experiment: Stimulation of rat recombinant sGCalpha1 subunit expressed in CHO cells using alpha-[32P]GTP as substrate assessed as >=3 fold increase in [32P]cGMP formation after 10 mins by radioimmunoassay.
Conditions: not given
The data set is classed as cell-based.
For `Nc1nc(-c2nn(Cc3ccccc3F)c3ncccc23)nc(N)c1N1C[C@@H](C(F)(F)F)OC1=O`, the MEC turned out to be 0.03 µM.

As to `COC(=O)N(CCO)c1c(N)nc(-c2nn(Cc3ccccc3F)c3ncccc23)nc1N`, the MEC was determined as 0.3 µM.

As for `Nc1nc(-c2nn(Cc3ccccc3F)c3ncccc23)nc(N)c1NC(=O)OC1CCC1`, the MEC was determined as 0.2 µM.

With `COC(=O)N(C)c1c(N)nc(-c2nn(Cc3ccccc3F)c3ncccc23)nc1N` [RIOCIGUAT], the MEC was found to be 0.03 µM.

Regarding `Nc1nc(-c2nn(Cc3ccccc3F)c3ncccc23)nc(N)c1N1CCOC1=O`, the MEC came out at 0.3 µM.

`CC(C)OC(=O)Nc1c(N)nc(-c2nn(Cc3ccccc3F)c3ncccc23)nc1N`: the MEC came to 0.8 µM.

For the molecule `Nc1nc(-c2nn(Cc3ccccc3F)c3ncccc23)nc(N)c1NC(=O)OCC(F)(F)F`, the MEC was found to be 0.2 µM.

For the molecule `COC(=O)N(Cc1cccc(F)c1)c1c(N)nc(-c2nn(Cc3ccccc3F)c3ncccc23)nc1N`, the MEC is 0.2 µM.

As for `COC(=O)Nc1c(N)nc(-c2nc(Cc3ccccc3F)n3ncccc23)nc1N`, the MEC was 0.7 µM.

As for `Nc1nc(-c2nn(Cc3ccccc3F)c3ncccc23)nc(N)c1NC(=O)OC1COC1`, the MEC was found to be 2.3 µM.

`COC(=O)Nc1c(N)nc(-c2nn(Cc3ccccc3F)c3ncccc23)nc1N`: the MEC amounted to 0.3 µM.

As to `COC(=O)Nc1c(N)nc(-n2nc(Cc3ccccc3F)c3ncc(F)cc32)nc1N`, the MEC is 0.5 µM.

Tested on in a further data set: not listed separately
Description: Terminal half life in iv dosed Beagle dog blood after 24 hrs by LC-MS analysis. The data set is classed as ADME, organism-based, Canis lupus familiaris. The conditions noted are these: whole blood, read-out: beta t1/2 (converted). The essentials: as §1
Take `COC(=O)N(C)c1c(N)nc(-c2nn(Cc3ccccc3F)c3ncccc23)nc1N` [RIOCIGUAT]: the half-life was 2.4 h.

With `COC(=O)Nc1c(N)nc(-c2nc(Cc3ccccc3F)n3ncccc23)nc1N`, the half-life is 1.8 h.

`COC(=O)Nc1c(N)nc(-n2nc(Cc3ccccc3F)c3ncc(F)cc32)nc1N`: the half-life was 4.1 h.

Tested on in the next data set: not listed separately
As to the kind of experiment: Oral bioavailability in Wistar rat administered via oral gavage after 24 hrs by LC-MS analysis. The conditions noted are these: in vivo. The data set is classed as ADME, organism-based. The method in brief:
as §1
The molecule `COC(=O)N(C)c1c(N)nc(-c2nn(Cc3ccccc3F)c3ncccc23)nc1N` [RIOCIGUAT] came in with a bioavailability of 46%.

In turn, `COC(=O)Nc1c(N)nc(-c2nc(Cc3ccccc3F)n3ncccc23)nc1N` showed a bioavailability of 37%.

`COC(=O)Nc1c(N)nc(-n2nc(Cc3ccccc3F)c3ncc(F)cc32)nc1N`: the bioavailability came to 26%.

Tested on in another data set: not listed separately
Description: Terminal half life in iv dosed Wistar rat blood after 24 hrs by LC-MS analysis. The data set is classed as ADME, organism-based. The note with it: whole blood, read-out: beta t1/2 (converted). The essentials: as §1
`COC(=O)N(C)c1c(N)nc(-c2nn(Cc3ccccc3F)c3ncccc23)nc1N` [RIOCIGUAT]: the half-life is 1.4 h.

In the case of `COC(=O)Nc1c(N)nc(-c2nc(Cc3ccccc3F)n3ncccc23)nc1N`, the half-life is 0.5 h.

As for `COC(=O)Nc1c(N)nc(-n2nc(Cc3ccccc3F)c3ncc(F)cc32)nc1N`, the half-life was 1.5 h.

Tested on in the next data set: not listed separately
As to the kind of experiment: Plasma clearance in iv dosed Beagle dog after 24 hrs by LC-MS analysis. The data set is classed as ADME, organism-based, Canis lupus familiaris.
Conditions: not given
The method in brief:
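Female beagle dogs were dosed iv in an H2O/PEG 400/EtOH formulation. Blood was collected into heparinized tubes, and plasma was obtained by centrifugation at 1000g and stored at −20 °C if needed. Drug was quantified by LC-MS (selected ion monitoring or high-resolution) against an internal standard. Clearance was calculated from the plasma concentration–time course.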
For orientation: clearance means the rate of elimination divided by the concentration. Regarding `COC(=O)N(C)c1c(N)nc(-c2nn(Cc3ccccc3F)c3ncccc23)nc1N` [RIOCIGUAT], the clearance was 5 mL/min/kg.

`COC(=O)Nc1c(N)nc(-c2nc(Cc3ccccc3F)n3ncccc23)nc1N`: the clearance was 15 mL/min/kg.

Tested on in a further data set: not listed separately
Description: Clearance in iv dosed Wistar rat blood after 24 hrs by LC-MS analysis. The note with it: whole blood. Type of data set: ADME, organism-based. The essentials: as §1
In turn, `COC(=O)N(C)c1c(N)nc(-c2nn(Cc3ccccc3F)c3ncccc23)nc1N` [RIOCIGUAT] had a clearance of 21.7 mL/min/kg.

For the molecule `COC(=O)Nc1c(N)nc(-c2nc(Cc3ccccc3F)n3ncccc23)nc1N`, the clearance is 15 mL/min/kg.

The molecule `COC(=O)Nc1c(N)nc(-n2nc(Cc3ccccc3F)c3ncc(F)cc32)nc1N` gave a clearance of 5 mL/min/kg.

Tested on in a further data set: not listed separately
Description: Volume of distribution at steady state in iv dosed Wistar rat after 24 hrs by LC-MS analysis. The conditions noted are these: in vivo, read-out: Vdss. Type of data set: ADME, organism-based. The essentials:
as §1
Consider `COC(=O)N(C)c1c(N)nc(-c2nn(Cc3ccccc3F)c3ncccc23)nc1N` [RIOCIGUAT], for which the Vd was determined as 1.2 L/kg.

As for `COC(=O)Nc1c(N)nc(-c2nc(Cc3ccccc3F)n3ncccc23)nc1N`, the Vd was found to be 0.3 L/kg.

As to `COC(=O)Nc1c(N)nc(-n2nc(Cc3ccccc3F)c3ncc(F)cc32)nc1N`, the Vd is 0.5 L/kg.

Tested on in the next data set: not listed separately
Description: Efflux ratio of apparent permeability in human Caco2 cells. Type of data set: ADME, cell-based. The conditions noted are these: Caco-2. The method in brief: as §2
Broadly, the efflux ratio is a quotient of directional permeabilities that is used to spot active efflux. Consider `Nc1nc(-c2nn(Cc3ccccc3F)c3ncccc23)nc(N)c1NC(=O)OC1CCC1`, for which the efflux ratio came out at 25.

As to `Nc1nc(-c2nn(Cc3ccccc3F)c3ncccc23)nc(N)c1NC(=O)OC1COC1`, the efflux ratio was found to be 74.

`COC(=O)Nc1c(N)nc(-c2nn(Cc3ccccc3F)c3ncccc23)nc1N`: the efflux ratio came to 5.

Tested on in the next data set: not listed separately
Description: Volume of distribution at steady state in iv dosed Beagle dog after 24 hrs by LC-MS analysis. The data set is classed as ADME, organism-based, Canis lupus familiaris. The conditions noted are these: in vivo, read-out: Vdss. The essentials:
as §1
Take `COC(=O)N(C)c1c(N)nc(-c2nn(Cc3ccccc3F)c3ncccc23)nc1N` [RIOCIGUAT]: the Vd was found to be 0.7 L/kg.

As for `COC(=O)Nc1c(N)nc(-c2nc(Cc3ccccc3F)n3ncccc23)nc1N`, the Vd worked out at 2 L/kg.

Take `COC(=O)Nc1c(N)nc(-n2nc(Cc3ccccc3F)c3ncc(F)cc32)nc1N`: the Vd is 1 L/kg.

Tested on in a further data set: not listed separately
Description: Clearance in iv dosed Beagle dog blood after 24 hrs by LC-MS analysis. The data set is classed as ADME, organism-based, Canis lupus familiaris. The note with it: whole blood. The essentials: as §1
In the case of `COC(=O)Nc1c(N)nc(-n2nc(Cc3ccccc3F)c3ncc(F)cc32)nc1N`, the clearance was 3.33 mL/min/kg.

Tested on in the next data set: not listed separately
Description: Clearance in rat hepatocytes at 1 uM up to 90 mins by LC-MS/MS analysis. Type of data set: ADME, cell-based, Hepatocyte.
Conditions: not given
The method in brief: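 Rat hepatocytes at 1 × 10^6 viable cells/mL (trypan blue-corrected) in Williams' medium E, 1 μM substrate, MeCN ≤1%, 37 °C, pH 7.4. Sampled at 2−90 min, quenched with MeCN, analysed by LC-MS/MS.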
For `Nc1nc(-c2nn(Cc3ccccc3F)c3ncccc23)nc(N)c1N1C[C@@H](C(F)(F)F)OC1=O`, the CLhep predicted at 1 µM was 26.7 mL/min/kg.

`COC(=O)N(CCO)c1c(N)nc(-c2nn(Cc3ccccc3F)c3ncccc23)nc1N`: the CLhep predicted at 1 µM is 61.7 mL/min/kg.

For the molecule `Nc1nc(-c2nn(Cc3ccccc3F)c3ncccc23)nc(N)c1NC(=O)OC1CCC1`, the CLhep predicted at 1 µM was 23.3 mL/min/kg.

For `COC(=O)N(C)c1c(N)nc(-c2nn(Cc3ccccc3F)c3ncccc23)nc1N` [RIOCIGUAT], the CLhep predicted at 1 µM was 3.33 mL/min/kg.

For `Nc1nc(-c2nn(Cc3ccccc3F)c3ncccc23)nc(N)c1N1CCOC1=O`, the CLhep predicted at 1 µM is 6.67 mL/min/kg.

For the molecule `CC(C)OC(=O)Nc1c(N)nc(-c2nn(Cc3ccccc3F)c3ncccc23)nc1N`, the CLhep predicted at 1 µM was 15 mL/min/kg.

With `Nc1nc(-c2nn(Cc3ccccc3F)c3ncccc23)nc(N)c1NC(=O)OCC(F)(F)F`, the CLhep predicted at 1 µM was 35 mL/min/kg.

Regarding `COC(=O)N(Cc1cccc(F)c1)c1c(N)nc(-c2nn(Cc3ccccc3F)c3ncccc23)nc1N`, the CLhep predicted at 1 µM is 53.3 mL/min/kg.

Consider `COC(=O)Nc1c(N)nc(-c2nc(Cc3ccccc3F)n3ncccc23)nc1N`, for which the CLhep predicted at 1 µM was < 1.67 mL/min/kg.

Turning to `Nc1nc(-c2nn(Cc3ccccc3F)c3ncccc23)nc(N)c1NC(=O)OC1COC1`, the CLhep predicted at 1 µM was 1.67 mL/min/kg.

As to `COC(=O)Nc1c(N)nc(-c2nn(Cc3ccccc3F)c3ncccc23)nc1N`, the CLhep predicted at 1 µM is 1.67 mL/min/kg.

For `COC(=O)Nc1c(N)nc(-n2nc(Cc3ccccc3F)c3ncc(F)cc32)nc1N`, the CLhep predicted at 1 µM is 1.67 mL/min/kg.
